Compound activity as filed in PubChem.
Compounds with a hit are over-represented: about 2.1% of the library has one in this group of screens.
DNMT1 block: DNMT1 (human) enzyme inhibition. P26358. DNMT1 molecular beacon, Hinp1I cleavage, fluorescence. inhibition (reported as % activation of signal), % at 10 µM. 360,000 compounds, 0.83% hits. AID 588458; in the data active = inhibition above about 50%
STEP inh: STEP (human) phosphatase inhibition. AID 588621. 360,000 compounds, 0.25% hits. inhibition, % at 20 µM. P54829. recombinant STEP, OMFP fluorogenic substrate, fluorescence;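 active = inhibition at 20 µM, scaled per plate between control wells, above about 37%, limit read from the data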;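 note: 0% = DMSO with enzyme and substrate and 100% = substrate only without enzyme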
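Material: STEP (striatal-enriched tyrosine phosphatase) enzyme, cell-free | Medium: 50 mM Bis-Tris pH 6.0 with 2.5 mM DTT and 0.005% Tween 20 | Read-out: Percent inhibition scaled to no-enzyme and uninhibited-enzyme controls, plate-pattern corrected | Signal: Fluorescence read at 480 nm ex / 540 nm em | Times: 20 min reaction, room temperature, in the dark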
LMPTP block: blocks human LMPTP phosphatase; P24666; recombinant LMPTP-A, OMFP fluorogenic substrate, fluorescence intensity; inhibition, % at 20 µM; 360,000 compounds, 0.22% hits; AID 651560;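 active = compounds that cut the enzyme signal by at least half of the control window in the single-dose screen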;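 note: plate controls were DMSO wells with enzyme plus substrate for no effect and substrate without enzyme for full effect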
Target sequence (P24666 whole entry, looked up): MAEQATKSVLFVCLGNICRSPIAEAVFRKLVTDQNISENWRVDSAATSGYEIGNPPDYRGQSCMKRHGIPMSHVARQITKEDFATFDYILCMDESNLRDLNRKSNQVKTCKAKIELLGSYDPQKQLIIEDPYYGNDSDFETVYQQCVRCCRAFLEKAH
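Test system: LMPTP-A phosphatase enzyme; input: 0.625 nM LMPTP-A final; reagent: OMFP substrate, 400 µM final; compound dosing: 20 µM single dose, 3% DMSO; incubation: 50 min dark incubation at room temperature; measured by: endpoint fluorescence intensity from OMFP dephosphorylation; measure: % inhibition relative to no-enzyme and uninhibited control wells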
SUMO1-SIM PPI: SUMO1-SIM interaction modulation; P63165; SUMO1 binding to a labelled peptide, TR-FRET, 1 h; inhibition, % at 20 µM; 360,000 compounds, 0.33% hits; AID 602429; in the data active = inhibition above about 37%
Target sequence (P63165 whole entry, looked up): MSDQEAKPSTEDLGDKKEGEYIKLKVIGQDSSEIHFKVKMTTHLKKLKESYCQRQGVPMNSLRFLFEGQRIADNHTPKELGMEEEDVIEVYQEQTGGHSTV
GRK2 aptamer HTS: inhibitors of human GRK2 displacing RNA aptamer; P25098; inhibition of aptamer binding, % at 10 µM; bead flow cytometry, FAM-aptamer displacement from GRK2; 330,000 compounds, 0.59% hits;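 active = inhibition of aptamer binding above 40%, roughly 3 SD of noise, on plates passing a quality check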;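 note: median bead fluorescence of bound FAM aptamer so fluorescent compounds give negative values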
Scp-1 inhibitor: blocks human Scp-1 phosphatase activity; Recombinant Scp1, phosphopeptide, malachite green phosphate absorbance; inhibition, % at 20 µM; 340,000 compounds, 0.88% hits; AID 493091;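 active = inhibition above about 50% at 20 µM, limit read from the data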;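 note: plate controls were DMSO wells with enzyme for no effect and wells lacking enzyme for full effect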
Target sequence (Q9GZU7 76-261 limits assumed): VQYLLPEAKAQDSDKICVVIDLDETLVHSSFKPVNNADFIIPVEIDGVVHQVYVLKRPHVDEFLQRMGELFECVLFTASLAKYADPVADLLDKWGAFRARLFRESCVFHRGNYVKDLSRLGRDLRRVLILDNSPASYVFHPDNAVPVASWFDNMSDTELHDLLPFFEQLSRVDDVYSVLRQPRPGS
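Material: truncated SCP-1 phosphatase (76-261aa) / Buffer or medium: 50 mM Tris acetate pH 5.5, 0.005% Tween-20, 10 mM MgCl2 / Compound dosing: one concentration, 20 µM, with 1.0% DMSO / Incubation: 45 min room-temperature reaction, 5 min colour, 30 min stabiliser / Detection: colorimetric free-phosphate detection, absorbance 630 nm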
Scp1 confirm: confirmation of human Scp-1 phosphatase inhibitors. shares compounds with Scp-1 inhibitor. 2,500 compounds, 61% hits. AID 540281. inhibition, % at 20 µM. recombinant SCP-1 catalytic domain, phosphate release, malachite green absorbance;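 note: plate controls were DMSO with enzyme for no effect and buffer wells lacking enzyme for full effect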
Scp-1 MG ctr: colorimetric interference in Scp-1 counter-screen; shares compounds with Scp-1 inhibitor; Colorimetric interference counterscreen, malachite green absorbance 630 nm; apparent inhibition (interference), % at 20 µM; 2,500 tested, under 10 active; AID 540313;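 note: compounds added after enzyme reaction finished so only phosphate colour detection is probed; plate controls were DMSO wells with completed Scp-1 reaction for no effect and substrate wells lacking enzyme for full effect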
Scp-1 Tm shift: Scp-1 (human) binding by thermal shift; AID 540329; Recombinant SCP1, Sypro Orange thermal shift Tm; 1,500 compounds, 25% hits; shares compounds with Scp-1 inhibitor; thermal shift relative to vanadate control, % at 40 µM;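 active = substances whose mean melting-temperature shift, as a percentage of the reference inhibitor's shift, reaches about 5.3%, limit read from the data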;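 note: 0% = Tm of DMSO wells and 100% = Tm with sodium orthovanadate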
An asterisk follows results filed as active.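 Rule for the calls, unless noted: active = inhibition of at least 30% at 20 µM; inactive = the rest.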

NC(=O)c1cc(S(=O)(=O)NCc2ccc(Br)cc2)cs1 was read as DNMT1 block 1, STEP inh -1, LMPTP block -1, SUMO1-SIM PPI 0, GRK2 aptamer HTS 0, Scp-1 inhibitor -6, Scp1 confirm -13 and Scp-1 MG ctr -16.
For CC(C(=O)N1CCCCC1)N1CCN(S(=O)(=O)c2ccc(Cl)cc2)CC1 (stereo not given) the results were DNMT1 block 5, STEP inh -2, LMPTP block -1, SUMO1-SIM PPI -3, GRK2 aptamer HTS 4, Scp-1 inhibitor 97*, Scp1 confirm 78*, Scp-1 MG ctr -13 and Scp-1 Tm shift -9.
COc1ccc(N2CCN(C(=O)CN(C)S(=O)(=O)c3cnc[nH]3)CC2)cc1 was read as DNMT1 block 2, STEP inh -1, LMPTP block 1, SUMO1-SIM PPI -5, GRK2 aptamer HTS 0, Scp-1 inhibitor 54*, Scp1 confirm -18 and Scp-1 MG ctr -16.
For COCCCn1nnnc1SCC(=O)Nc1nc(C)c(C)s1 the results were DNMT1 block -3, STEP inh 2, LMPTP block 0, SUMO1-SIM PPI 3, GRK2 aptamer HTS 0, Scp-1 inhibitor 52*, Scp1 confirm -10 and Scp-1 MG ctr -11.
`Cc1ccccc1C(=O)N1CCC(C(=O)Nc2ccccn2)CC1` gave DNMT1 block 2, STEP inh 0, LMPTP block 0, SUMO1-SIM PPI -4, GRK2 aptamer HTS 1 and Scp-1 inhibitor 13.
Screening NC(=O)COC(=O)c1ccc(S(=O)(=O)NCc2ccco2)cc1 returned DNMT1 block 29, STEP inh 6, LMPTP block 1, SUMO1-SIM PPI 2, GRK2 aptamer HTS 17, Scp-1 inhibitor 63*, Scp1 confirm 69*, Scp-1 MG ctr -1 and Scp-1 Tm shift 0.
Screening O=S(=O)(Cc1ccco1)Cc1nc(-c2ccc(Cl)cc2)cs1 returned DNMT1 block -6, STEP inh 1, LMPTP block 1, SUMO1-SIM PPI 12, GRK2 aptamer HTS 0 and Scp-1 inhibitor -18.
`CC1CCCC/C1=N\NC(=S)NCCc1ccccc1` (stereo not given) gave DNMT1 block 0, STEP inh -1, LMPTP block 0, SUMO1-SIM PPI -7, GRK2 aptamer HTS 1 and Scp-1 inhibitor -1.
O=C(O)c1ccccc1C=NN1CCCCCC1 was read as DNMT1 block 0, STEP inh -3, LMPTP block 1, SUMO1-SIM PPI 6 and Scp-1 inhibitor -5.
For COC(=O)C1=C(C(=O)OC)C2(OC1c1ccccc1C)C(=O)c1ccccc1C2=O (stereo not given) the results were DNMT1 block -2, STEP inh 2, LMPTP block 2, SUMO1-SIM PPI -5, GRK2 aptamer HTS 2, Scp-1 inhibitor 56*, Scp1 confirm -10 and Scp-1 MG ctr -7.
CCc1ccc2[nH]c(=O)c(C3C(C#N)=C(N)Oc4c3ccc3cccnc43)cc2c1 (stereo not given) was read as DNMT1 block -12, STEP inh 2, LMPTP block 2, SUMO1-SIM PPI -10, GRK2 aptamer HTS 1 and Scp-1 inhibitor -5.
`CC(C)(C)C(=O)O/N=C(\N)COc1cccc(Cl)c1` gave DNMT1 block 2, STEP inh -1, LMPTP block 0, SUMO1-SIM PPI 2, GRK2 aptamer HTS 0, Scp-1 inhibitor 79*, Scp1 confirm -8 and Scp-1 MG ctr -8.
Screening O=C(OCc1nnc(-c2ccccc2)o1)c1ccc(S(=O)(=O)NCc2ccco2)cc1 returned DNMT1 block 19, STEP inh -1, LMPTP block 2, SUMO1-SIM PPI -1, GRK2 aptamer HTS 1, Scp-1 inhibitor 53*, Scp1 confirm 68*, Scp-1 MG ctr -11 and Scp-1 Tm shift 5.
Screening Cc1ccc(CC(=O)N/N=C/c2ccc(OC(=O)c3ccc([N+](=O)[O-])cc3)cc2)cc1 returned DNMT1 block 41, STEP inh 3, LMPTP block 15, SUMO1-SIM PPI -6, GRK2 aptamer HTS 0, Scp-1 inhibitor 61*, Scp1 confirm 42*, Scp-1 MG ctr -7 and Scp-1 Tm shift -4.
For Cc1cc(NCC(c2ccccc2)c2ccccc2)n2ncnc2n1 the results were DNMT1 block 4, STEP inh 1, LMPTP block 0, SUMO1-SIM PPI 1, GRK2 aptamer HTS 3 and Scp-1 inhibitor 1.
For O=c1oc2ccccc2c2c1ccc1ccccc12 the results were DNMT1 block 23, STEP inh 1, LMPTP block 3, SUMO1-SIM PPI -26, GRK2 aptamer HTS 0, Scp-1 inhibitor 80*, Scp1 confirm 25 and Scp-1 MG ctr -20.
Screening COc1ccc(OCC(=O)Nc2nnc(S(=O)(=O)N3CCCCCC3)s2)cc1 returned DNMT1 block 3, STEP inh -2, LMPTP block -1, SUMO1-SIM PPI 11, GRK2 aptamer HTS 2 and Scp-1 inhibitor -12.
Screening CC(=O)N1CCN(S(=O)(=O)c2cccc(C(=O)OCC(=O)NCc3ccccc3Cl)c2)CC1 returned DNMT1 block 1, STEP inh 2, LMPTP block -1 and SUMO1-SIM PPI 1.
For CCOC(=O)c1ccc2c(c1)N(C)C(=O)c1ccccc1S2 the results were DNMT1 block 0, STEP inh -2, LMPTP block -1, SUMO1-SIM PPI -1, GRK2 aptamer HTS 0, Scp-1 inhibitor 53*, Scp1 confirm 3 and Scp-1 MG ctr -10.
For CC(C)n1c(SCC(=O)Nc2nncs2)nnc1-c1ccco1 the results were GRK2 aptamer HTS 23, Scp-1 inhibitor 94*, Scp1 confirm 77*, Scp-1 MG ctr 0 and Scp-1 Tm shift -2.
Screening N#Cc1ccccc1OCC(=O)OCCCOC(=O)COc1ccccc1C#N returned DNMT1 block 1, STEP inh 0, LMPTP block 1, SUMO1-SIM PPI 7, GRK2 aptamer HTS 3, Scp-1 inhibitor 96*, Scp1 confirm -12 and Scp-1 MG ctr -16.
